Results reported in ChEMBL document CHEMBL4270616, “Asymmetrical meta-methoxylated diarylpentanoids: Rational design, synthesis and anti-cancer evaluation in-vitro” (Eur J Med Chem, 2018).

Key:
[1] = system: A549; assay: Cytotoxicity against human A549 cells assessed as inhibition of cell proliferation at 20 uM after 72 hrs by MTT assay relative to control; format: functional; settings: A549, 72 h
Summary of the method: (§1)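 Single-concentration screen at 20 μM with 72 h exposure in DMEM with 10% FBS, final DMSO 0.1%. Read-out was MTT (5 mg/mL, 4 h, 37°C), DMSO solubilisation and absorbance at 570 nm, expressed as percent inhibition. Lines reaching a threshold percentage went on to IC50 determination.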

[2] = system: HT-1080; assay: Cytotoxicity against human HT1080 cells after 72 hrs by MTT assay; format: functional, cell-based; settings: HT-1080, 72 h
Summary of the method: (§2)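 Tumour lines kept in DMEM with 10% FBS and 1% penicillin/streptomycin at 37°C, 5% CO2. Seeded at 1500-5000 cells/well by doubling time and size, 24 h, then compound in DMSO-containing medium (final DMSO 0.1%) for 72 h. MTT (5 mg/mL) 4 h at 37°C, DMSO solubilisation, absorbance at 570 nm.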

[3] = Cytotoxicity against human EJ28 cells after 72 hrs by MTT assay; format: functional, cell-based; settings: EJ-28, 72 h; summary of the method: as §2
[4] = system: NHDF; assay: Cytotoxicity against NHDF after 72 hrs by MTT assay; format: cell-based; settings: Homo sapiens
Summary of the method: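 NHDF grown in DMEM with 5% FBS at 37°C, 5% CO2. Seeded at 1500-5000 cells/well, 24 h, then compound added in DMSO-containing medium (final DMSO 0.1%) for 72 h. MTT (5 mg/mL in medium) added for 4 h at 37°C, formazan dissolved in DMSO, absorbance read at 570 nm.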

[5] = system: MCF7; assay: Cytotoxicity against human MCF7 cells assessed as inhibition of cell proliferation at 20 uM after 72 hrs by MTT assay relative to control; format: functional; settings: MCF7, 72 h; summary of the method: as §1
[6] = system: MCF7; assay: Cytotoxicity against human MCF7 cells after 72 hrs by MTT assay; format: functional, cell-based; settings: MCF7, 72 h; summary of the method: as §2
[7] = system: HT-1080; assay: Cytotoxicity against human HT1080 cells assessed as inhibition of cell proliferation at 20 uM after 72 hrs by MTT assay relative to control; format: functional; settings: HT-1080, 72 h; summary of the method: as §1
[8] = system: SW-620; assay: Cytotoxicity against human SW620 cells assessed as inhibition of cell proliferation at 20 uM after 72 hrs by MTT assay relative to control; format: functional; settings: SW-620, 72 h; summary of the method: as §1
[9] = system: A549; assay: Cytotoxicity against human A549 cells after 72 hrs by MTT assay; format: functional, cell-based; settings: A549, 72 h; summary of the method: as §2
[10] = system: SW-620; assay: Cytotoxicity against human SW620 cells after 72 hrs by MTT assay; format: functional, cell-based; settings: SW-620, 72 h; summary of the method: as §2
[11] = Cytotoxicity against human EJ28 cells assessed as inhibition of cell proliferation at 20 uM after 72 hrs by MTT assay relative to control; format: functional; settings: EJ-28, 72 h; summary of the method: as §1

SMILES | inhibition at 20 µM [1] [%] | IC50 [2] [µM] | IC50 [3] [µM] | IC50 [4] [µM] | inhibition at 20 µM [5] [%] | IC50 [6] [µM] | inhibition at 20 µM [7] [%] | inhibition at 20 µM [8] [%] | IC50 [9] [µM] | IC50 [10] [µM] | inhibition at 20 µM [11] [%]
COc1cccc(/C=C2\CCC/C(=C\c3cccc(Cl)c3Cl)C2=O)c1OC | > 50 | 19.3 | 18.1 | > 50 | > 50 | > 20 | > 50 | > 50 | > 20 | 16.3 | > 50
COc1cccc(/C=C2\CCC/C(=C\c3ccc(Cl)cc3)C2=O)c1OC | > 50 | 11.1 | 11 | 18.6 | > 50 | 10.3 | > 50 | > 50 | > 20 | 11.1 | > 50
COc1ccc(/C=C2\CCC/C(=C\c3cccc(OC)c3OC)C2=O)cc1OC | > 50 | 6.4 | 6.6 | 14.9 | > 50 | 6.5 | > 50 | > 50 | 14.4 | 6.4 | > 50
COc1cccc(/C=C2\CCC/C(=C\c3ccc(O)c(Cl)c3)C2=O)c1OC | > 50 | 14.3 | 18.3 | 39.5 | > 50 | 16.4 | > 50 | > 50 | > 20 | 16.8 | > 50
COc1cccc(/C=C2\CCC/C(=C\c3ccc(O)cc3)C2=O)c1OC | > 50 | > 20 | > 20 | > 50 | > 50 | > 20 | > 50 | > 50 | > 20 | > 20 | > 50
COc1cccc(/C=C2\CCC/C(=C\c3cc(Cl)cc(Cl)c3)C2=O)c1OC | > 50 | 6.1 | 7.5 | 21.6 | > 50 | 4.3 | > 50 | > 50 | 12.5 | 5.5 | > 50
COc1ccc(/C=C2\CCC/C(=C\c3ccc(Br)cc3)C2=O)cc1OC | > 50 | 4.3 | 7.1 | 13.1 | > 50 | 6.9 | > 50 | > 50 | 16 | 5.2 | > 50
COc1cccc(/C=C2\CCC/C(=C\c3ccc(Br)cc3)C2=O)c1OC | > 50 | 13.7 | 15.2 | 21.4 | > 50 | 13.8 | > 50 | > 50 | > 20 | 11.1 | > 50
COc1cc(/C=C2\CCC/C(=C\c3cccc(OC)c3OC)C2=O)cc(OC)c1 | > 50 | 4.5 | 3.6 | 13.1 | > 50 | 1.7 | > 50 | > 50 | 10.2 | 3.8 | > 50
COc1cccc(/C=C2\CCC/C(=C\c3ccccc3Cl)C2=O)c1OC | > 50 | 11.7 | 12 | 44.2 | > 50 | 11.3 | > 50 | > 50 | > 20 | 10.3 | > 50
COc1ccc(/C=C2\CCC/C(=C\c3cccc(Cl)c3Cl)C2=O)cc1OC | > 50 | 8.8 | 10.4 | 18.5 | > 50 | 14.3 | > 50 | > 50 | > 20 | 10.8 | > 50
COc1ccc(/C=C2\CCC/C(=C\c3cc(Cl)cc(Cl)c3)C2=O)cc1OC | > 50 | 3 | 4.2 | 8.3 | > 50 | 3.8 | > 50 | > 50 | 5.5 | 2.5 | > 50
COc1ccc(/C=C2\CCC/C(=C\c3ccc(OC)c(OC)c3)C2=O)c(OC)c1 | > 50 | 17.1 | > 20 | > 50 | > 50 | 15.6 | > 50 | > 50 | > 20 | > 20 | > 50
COc1cccc(/C=C2\CCC/C(=C\c3ccc(OC)c(OC)c3)C2=O)c1 | > 50 | 4.6 | 4.2 | 11.6 | > 50 | 4.6 | > 50 | > 50 | 6.7 | 3.7 | > 50
COc1cccc(/C=C2\CCC/C(=C\c3cc(OC)c(OC)c(OC)c3)C2=O)c1OC | > 50 | 2.3 | 2.4 | 7.9 | > 50 | 1.4 | > 50 | > 50 | 5.9 | 2.5 | > 50
COc1cccc(/C=C2\CCC/C(=C\c3cccc(Br)c3)C2=O)c1OC | > 50 | 12.2 | 12.1 | 23.9 | > 50 | 11.7 | > 50 | > 50 | > 20 | 8.8 | > 50
COc1ccc(/C=C2\CCC/C(=C\c3cccc(Cl)c3)C2=O)cc1OC | > 50 | 4.9 | 5.4 | 11.9 | > 50 | 6 | > 50 | > 50 | 11 | 5.1 | > 50
